Results on 7 compounds are retold here after ChEMBL document CHEMBL2424622, “Development of amino-pyrimidine inhibitors of c-Jun N-terminal kinase (JNK): kinase profiling guided optimization of a 1,2,3-benzotriazole lead” (Bioorg Med Chem Lett, 2013).

As a reminder, the inhibition is the share of the control response that was lost under treatment.

A value given as a limit tells only on which side of the number the result lay.

In assay [1] the target is Fibroblast growth factor receptor 3 (Homo sapiens) (UniProt P22607). The experiment in a line: Competitive binding affinity to FGFR3 (unknown origin) at 10 uM in presence of ATP relative to control. An outline of the steps: (§1)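 In vitro ATP-site competition binding assay, part of profiling against a diverse panel of 128 kinases. Each compound was tested at a single concentration of 10 µM. Kinome selectivity was summarized as S15 selectivity scores.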

The target of assay [2] is Calcium/calmodulin-dependent protein kinase type II subunit beta (Homo sapiens) (UniProt Q13554). The experiment in a line: Competitive binding affinity to CAMK2B (unknown origin) at 10 uM in presence of ATP relative to control.
The target of assay [3] is Cyclin-dependent kinase 16 (Homo sapiens) (UniProt Q00536). The assay can be described thus: Competitive binding affinity to PCTK1 (unknown origin) at 10 uM in presence of ATP relative to control. An outline of the steps: (§2)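 In vitro ATP-site competition binding assay across a diverse panel of 128 kinases, with compound tested at a single concentration. Kinase selectivity scores (S15) were calculated from the panel profiles.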

Assay [4] addresses RAF proto-oncogene serine/threonine-protein kinase (Homo sapiens) (UniProt P04049). The experiment in a line: Competitive binding affinity to RAF1 (unknown origin) at 10 uM in presence of ATP relative to control. The method in brief: as §2
Assay [5] addresses Tyrosine-protein kinase BTK (Homo sapiens) (UniProt Q06187). The assay can be described thus: Competitive binding affinity to BTK (unknown origin) at 10 uM in presence of ATP relative to control.
For assay [6], the target named is Calcium/calmodulin-dependent protein kinase kinase 2 (Homo sapiens) (UniProt Q96RR4). The experiment in a line: Competitive binding affinity to CAMKK2 (unknown origin) at 10 uM in presence of ATP relative to control.
Assay [7] concerns the target Proto-oncogene tyrosine-protein kinase ROS (Homo sapiens) (UniProt P08922). The experiment in a line: Competitive binding affinity to ROS1 (unknown origin) at 10 uM in presence of ATP relative to control. An outline of the steps:
as §2

For assay [8], the target named is Mitogen-activated protein kinase 14 (Homo sapiens, UniProt Q16539). The assay can be described thus: Competitive binding affinity to p38-alpha (unknown origin) at 10 uM in presence of ATP relative to control. The method in brief: as §2
For assay [9], the target named is Protein-tyrosine kinase 6 (Homo sapiens) (UniProt Q13882). The assay can be described thus: Competitive binding affinity to PTK6 (unknown origin) at 10 uM in presence of ATP relative to control. The method in brief:
as §2

Assay [10] has as its target T1, Ephrin type-A receptor 3 (Homo sapiens) (UniProt P29320).
T1 sequence (whole entry): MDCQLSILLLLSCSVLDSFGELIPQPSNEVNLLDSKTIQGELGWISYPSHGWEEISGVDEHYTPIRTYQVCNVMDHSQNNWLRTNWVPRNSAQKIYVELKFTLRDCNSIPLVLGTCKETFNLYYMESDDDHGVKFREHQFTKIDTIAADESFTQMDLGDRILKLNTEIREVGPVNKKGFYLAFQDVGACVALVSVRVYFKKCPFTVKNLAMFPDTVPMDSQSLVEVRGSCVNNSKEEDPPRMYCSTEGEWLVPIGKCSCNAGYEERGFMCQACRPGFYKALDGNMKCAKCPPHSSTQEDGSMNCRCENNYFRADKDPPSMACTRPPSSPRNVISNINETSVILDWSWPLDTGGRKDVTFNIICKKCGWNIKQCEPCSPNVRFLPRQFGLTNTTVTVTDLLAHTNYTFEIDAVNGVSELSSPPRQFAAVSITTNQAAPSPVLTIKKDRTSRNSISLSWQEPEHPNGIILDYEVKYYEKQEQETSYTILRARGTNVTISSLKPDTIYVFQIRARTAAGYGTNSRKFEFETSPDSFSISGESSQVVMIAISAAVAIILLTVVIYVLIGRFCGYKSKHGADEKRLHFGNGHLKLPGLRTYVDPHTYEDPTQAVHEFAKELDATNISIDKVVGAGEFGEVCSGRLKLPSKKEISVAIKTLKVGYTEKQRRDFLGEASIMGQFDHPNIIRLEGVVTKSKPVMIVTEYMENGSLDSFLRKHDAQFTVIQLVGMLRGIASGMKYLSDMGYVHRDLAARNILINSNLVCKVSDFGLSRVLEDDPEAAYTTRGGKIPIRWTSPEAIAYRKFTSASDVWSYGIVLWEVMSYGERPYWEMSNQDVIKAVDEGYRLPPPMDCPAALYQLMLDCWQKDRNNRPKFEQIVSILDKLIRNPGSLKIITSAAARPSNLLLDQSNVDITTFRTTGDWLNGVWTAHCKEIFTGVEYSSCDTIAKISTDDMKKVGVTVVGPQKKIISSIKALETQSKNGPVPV
The experiment in a line: Competitive binding affinity to EPHA3 (unknown origin) at 10 uM in presence of ATP relative to control. The method in brief: as §1

Assay [11] deals with Serine/threonine-protein kinase MARK2 (Homo sapiens) (UniProt Q7KZI7). The assay can be described thus: Competitive binding affinity to MARK2 (unknown origin) at 10 uM in presence of ATP relative to control. The method in brief: as §2
The target of assay [12] is High affinity nerve growth factor receptor (Homo sapiens) (UniProt P04629). The experiment in a line: Competitive binding affinity to TRKA (unknown origin) at 10 uM in presence of ATP relative to control. An outline of the steps: as §2
Assay [13] addresses Dual specificity protein kinase CLK3 (Homo sapiens) (UniProt P49761). The experiment in a line: Competitive binding affinity to CLK3 (unknown origin) at 10 uM in presence of ATP relative to control.
Assay [14] addresses Tyrosine-protein kinase Fgr (Homo sapiens) (UniProt P09769). The assay can be described thus: Competitive binding affinity to FGR (unknown origin) at 10 uM in presence of ATP relative to control. An outline of the steps:
as §1

For assay [15], the target named is Tyrosine-protein kinase ABL1 (Homo sapiens) (UniProt P00519). The assay can be described thus: Competitive binding affinity to ABL1 (unknown origin) at 10 uM in presence of ATP relative to control.
Assay [16] has as its target Epidermal growth factor receptor (Homo sapiens) (UniProt P00533). The assay can be described thus: Competitive binding affinity to EGFR (unknown origin) at 10 uM in presence of ATP relative to control.
Assay [17] concerns the target Calcium/calmodulin-dependent protein kinase type II subunit delta (Homo sapiens) (UniProt Q13557). The assay can be described thus: Competitive binding affinity to CAMK2D (unknown origin) at 10 uM in presence of ATP relative to control.
The target of assay [18] is T2, Phosphorylase b kinase gamma catalytic chain, liver/testis isoform (Homo sapiens) (UniProt P15735).
T2 sequence (whole entry): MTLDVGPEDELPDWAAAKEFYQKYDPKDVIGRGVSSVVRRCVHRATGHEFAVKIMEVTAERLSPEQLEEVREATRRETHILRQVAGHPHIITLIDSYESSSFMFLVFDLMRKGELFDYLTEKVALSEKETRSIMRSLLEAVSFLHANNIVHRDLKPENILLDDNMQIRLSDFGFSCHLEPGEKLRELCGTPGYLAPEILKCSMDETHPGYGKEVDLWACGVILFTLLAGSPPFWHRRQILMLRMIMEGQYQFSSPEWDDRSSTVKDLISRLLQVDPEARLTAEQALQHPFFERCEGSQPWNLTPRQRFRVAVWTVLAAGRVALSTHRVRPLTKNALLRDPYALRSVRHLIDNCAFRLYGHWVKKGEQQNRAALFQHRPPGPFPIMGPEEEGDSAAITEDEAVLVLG
The experiment in a line: Competitive binding affinity to PHKG2 (unknown origin) at 10 uM in presence of ATP relative to control. The method in brief:
as §2

Sequence of Proto-oncogene tyrosine-protein kinase ROS (Homo sapiens) (P08922 whole entry): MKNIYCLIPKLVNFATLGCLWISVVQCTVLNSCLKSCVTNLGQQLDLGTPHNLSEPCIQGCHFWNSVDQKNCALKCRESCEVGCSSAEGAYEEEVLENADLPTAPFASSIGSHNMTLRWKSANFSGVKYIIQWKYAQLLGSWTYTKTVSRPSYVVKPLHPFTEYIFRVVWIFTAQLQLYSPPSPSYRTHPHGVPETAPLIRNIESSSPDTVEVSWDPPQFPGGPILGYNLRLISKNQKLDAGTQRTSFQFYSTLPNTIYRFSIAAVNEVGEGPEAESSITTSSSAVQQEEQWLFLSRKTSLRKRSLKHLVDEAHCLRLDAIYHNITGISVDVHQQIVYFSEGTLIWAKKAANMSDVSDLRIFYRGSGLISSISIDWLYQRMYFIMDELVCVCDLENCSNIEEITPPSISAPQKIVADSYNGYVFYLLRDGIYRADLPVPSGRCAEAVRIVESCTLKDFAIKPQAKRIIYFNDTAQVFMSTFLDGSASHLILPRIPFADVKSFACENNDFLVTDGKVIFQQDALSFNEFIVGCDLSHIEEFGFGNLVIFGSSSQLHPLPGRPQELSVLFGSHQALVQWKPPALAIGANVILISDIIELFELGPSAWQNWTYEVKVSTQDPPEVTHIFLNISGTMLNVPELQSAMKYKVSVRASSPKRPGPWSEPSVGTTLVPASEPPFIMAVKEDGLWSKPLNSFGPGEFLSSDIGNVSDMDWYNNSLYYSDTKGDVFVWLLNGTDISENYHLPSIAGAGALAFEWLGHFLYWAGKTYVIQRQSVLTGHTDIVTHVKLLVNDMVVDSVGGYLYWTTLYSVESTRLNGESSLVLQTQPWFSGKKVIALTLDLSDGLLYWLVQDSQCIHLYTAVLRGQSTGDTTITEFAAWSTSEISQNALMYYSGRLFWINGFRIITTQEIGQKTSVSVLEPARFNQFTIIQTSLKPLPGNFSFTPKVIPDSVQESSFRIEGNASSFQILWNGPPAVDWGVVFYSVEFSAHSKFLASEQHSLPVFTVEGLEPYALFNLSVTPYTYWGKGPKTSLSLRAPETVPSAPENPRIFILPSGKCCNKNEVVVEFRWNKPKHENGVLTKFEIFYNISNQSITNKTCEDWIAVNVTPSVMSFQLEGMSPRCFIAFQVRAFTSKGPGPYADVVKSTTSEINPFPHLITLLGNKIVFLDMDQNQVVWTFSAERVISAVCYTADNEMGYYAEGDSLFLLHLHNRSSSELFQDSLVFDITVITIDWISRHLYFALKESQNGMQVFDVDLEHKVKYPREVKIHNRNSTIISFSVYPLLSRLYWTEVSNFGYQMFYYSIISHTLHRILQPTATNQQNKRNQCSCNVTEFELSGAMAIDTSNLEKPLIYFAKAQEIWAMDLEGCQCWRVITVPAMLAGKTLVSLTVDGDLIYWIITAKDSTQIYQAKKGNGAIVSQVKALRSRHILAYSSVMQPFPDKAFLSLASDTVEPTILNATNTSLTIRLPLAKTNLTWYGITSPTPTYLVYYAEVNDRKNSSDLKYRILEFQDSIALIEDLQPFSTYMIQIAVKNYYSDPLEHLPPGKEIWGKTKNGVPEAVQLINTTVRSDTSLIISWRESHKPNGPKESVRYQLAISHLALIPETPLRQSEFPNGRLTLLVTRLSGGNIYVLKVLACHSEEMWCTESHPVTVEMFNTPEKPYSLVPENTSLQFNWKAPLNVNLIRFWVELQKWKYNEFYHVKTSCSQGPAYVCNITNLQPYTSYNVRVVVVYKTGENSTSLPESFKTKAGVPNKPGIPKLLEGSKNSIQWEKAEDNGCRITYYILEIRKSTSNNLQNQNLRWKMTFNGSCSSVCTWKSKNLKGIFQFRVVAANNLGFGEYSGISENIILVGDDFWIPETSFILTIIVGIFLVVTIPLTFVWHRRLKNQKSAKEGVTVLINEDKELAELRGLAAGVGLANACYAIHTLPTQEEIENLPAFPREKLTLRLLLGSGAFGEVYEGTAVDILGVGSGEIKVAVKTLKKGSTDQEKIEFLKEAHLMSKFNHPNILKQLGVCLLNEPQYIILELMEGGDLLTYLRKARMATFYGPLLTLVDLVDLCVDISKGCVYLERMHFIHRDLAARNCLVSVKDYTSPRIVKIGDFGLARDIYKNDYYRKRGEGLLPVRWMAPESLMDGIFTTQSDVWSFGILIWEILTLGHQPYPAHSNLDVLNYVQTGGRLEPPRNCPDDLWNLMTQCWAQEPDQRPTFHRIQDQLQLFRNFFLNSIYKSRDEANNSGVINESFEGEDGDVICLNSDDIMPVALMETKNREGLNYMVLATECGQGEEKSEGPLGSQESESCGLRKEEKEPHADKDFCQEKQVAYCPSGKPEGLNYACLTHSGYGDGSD
Sequence of RAF proto-oncogene serine/threonine-protein kinase (Homo sapiens) (P04049 whole entry): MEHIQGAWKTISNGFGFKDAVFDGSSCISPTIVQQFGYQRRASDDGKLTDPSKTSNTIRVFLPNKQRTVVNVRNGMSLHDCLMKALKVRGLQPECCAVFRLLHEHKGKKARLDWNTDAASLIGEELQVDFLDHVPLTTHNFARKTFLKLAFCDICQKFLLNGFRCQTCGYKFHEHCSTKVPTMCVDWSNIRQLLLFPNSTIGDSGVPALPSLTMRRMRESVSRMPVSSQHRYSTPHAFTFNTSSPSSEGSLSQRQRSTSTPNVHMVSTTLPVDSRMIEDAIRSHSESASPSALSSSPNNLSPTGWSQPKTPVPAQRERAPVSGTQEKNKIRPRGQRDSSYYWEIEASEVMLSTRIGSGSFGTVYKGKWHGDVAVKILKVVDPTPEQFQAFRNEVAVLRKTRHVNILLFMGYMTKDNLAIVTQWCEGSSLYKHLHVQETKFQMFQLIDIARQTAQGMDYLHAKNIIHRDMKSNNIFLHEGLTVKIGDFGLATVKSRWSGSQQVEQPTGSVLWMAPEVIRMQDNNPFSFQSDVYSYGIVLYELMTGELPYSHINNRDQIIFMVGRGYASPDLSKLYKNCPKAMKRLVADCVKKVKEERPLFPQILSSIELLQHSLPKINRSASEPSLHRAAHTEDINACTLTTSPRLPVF
Sequence of Fibroblast growth factor receptor 3 (Homo sapiens) (P22607 23-806 limits assumed): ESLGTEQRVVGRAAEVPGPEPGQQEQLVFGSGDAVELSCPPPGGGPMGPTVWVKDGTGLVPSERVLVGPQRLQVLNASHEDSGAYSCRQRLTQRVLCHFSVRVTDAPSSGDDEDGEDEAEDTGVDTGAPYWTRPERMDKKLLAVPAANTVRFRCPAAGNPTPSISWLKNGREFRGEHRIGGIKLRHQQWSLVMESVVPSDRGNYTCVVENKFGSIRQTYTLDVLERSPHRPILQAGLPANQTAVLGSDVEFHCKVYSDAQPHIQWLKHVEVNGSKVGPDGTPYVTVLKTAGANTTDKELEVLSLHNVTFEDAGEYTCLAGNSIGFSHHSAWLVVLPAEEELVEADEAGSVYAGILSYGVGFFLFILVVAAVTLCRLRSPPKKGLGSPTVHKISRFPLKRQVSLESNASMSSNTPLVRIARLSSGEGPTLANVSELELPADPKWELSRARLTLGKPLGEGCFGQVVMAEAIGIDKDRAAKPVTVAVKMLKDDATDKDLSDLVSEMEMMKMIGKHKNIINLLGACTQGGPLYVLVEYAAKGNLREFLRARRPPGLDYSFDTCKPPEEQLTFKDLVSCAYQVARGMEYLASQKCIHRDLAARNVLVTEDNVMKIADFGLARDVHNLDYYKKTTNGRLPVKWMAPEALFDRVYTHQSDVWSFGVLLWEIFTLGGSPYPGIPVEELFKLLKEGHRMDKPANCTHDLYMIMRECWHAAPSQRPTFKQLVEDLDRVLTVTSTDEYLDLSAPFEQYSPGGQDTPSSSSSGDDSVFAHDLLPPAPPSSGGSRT
Sequence of Dual specificity protein kinase CLK3 (Homo sapiens) (P49761 whole entry, looked up): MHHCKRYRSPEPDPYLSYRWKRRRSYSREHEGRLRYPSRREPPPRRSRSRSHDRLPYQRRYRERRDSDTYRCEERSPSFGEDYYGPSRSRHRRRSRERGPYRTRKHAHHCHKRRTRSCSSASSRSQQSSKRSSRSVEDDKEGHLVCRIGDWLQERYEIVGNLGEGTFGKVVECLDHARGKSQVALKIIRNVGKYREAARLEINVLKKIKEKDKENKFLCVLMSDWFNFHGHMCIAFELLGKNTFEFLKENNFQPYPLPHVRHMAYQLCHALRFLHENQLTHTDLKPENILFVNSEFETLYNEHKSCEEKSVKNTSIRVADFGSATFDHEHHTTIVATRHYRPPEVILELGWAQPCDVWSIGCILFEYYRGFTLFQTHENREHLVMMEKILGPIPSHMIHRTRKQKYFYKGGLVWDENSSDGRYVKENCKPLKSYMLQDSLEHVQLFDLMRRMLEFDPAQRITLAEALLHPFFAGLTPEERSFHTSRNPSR
Sequence of Tyrosine-protein kinase Fgr (Homo sapiens) (P09769 2-529 limits assumed): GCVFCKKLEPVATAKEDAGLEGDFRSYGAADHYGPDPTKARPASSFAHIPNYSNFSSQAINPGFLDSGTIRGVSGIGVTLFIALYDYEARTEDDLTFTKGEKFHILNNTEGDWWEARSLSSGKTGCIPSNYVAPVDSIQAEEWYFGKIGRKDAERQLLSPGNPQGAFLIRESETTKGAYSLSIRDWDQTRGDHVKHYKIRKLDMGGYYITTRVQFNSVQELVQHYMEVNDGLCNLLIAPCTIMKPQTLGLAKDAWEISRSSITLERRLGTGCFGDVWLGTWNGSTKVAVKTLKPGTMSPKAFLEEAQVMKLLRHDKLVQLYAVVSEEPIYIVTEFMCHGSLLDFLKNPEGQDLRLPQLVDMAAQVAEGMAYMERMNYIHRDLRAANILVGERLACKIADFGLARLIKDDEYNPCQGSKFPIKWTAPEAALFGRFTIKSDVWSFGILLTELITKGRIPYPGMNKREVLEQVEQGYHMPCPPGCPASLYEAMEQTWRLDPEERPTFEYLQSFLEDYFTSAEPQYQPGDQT

Consider `O[C@H]1CC[C@H](Nc2nccc(-c3n[nH]c4ccccc34)n2)CC1`, for which the inhibition in assay [1] was 74%; in assay [2], 88%; in assay [3], 100%; in assay [4], < 50%; in assay [5], < 50%; in assay [6], 84%. For the same compound, the inhibition is < 50% in assay [7]; < 50% in assay [8]; 78% in assay [9]; 93% in assay [10]; 88% in [11]; 99% in assay [12]. Moreover, the inhibition in assay [13] was 94%; in assay [14] it was 80%; in assay [15], < 50%; in assay [16], < 50%; in assay [17], 91%; in assay [18] it was 90%.

In the case of `O[C@H]1CC[C@H](Nc2nccc(-n3ccc4ccccc43)n2)CC1`, the inhibition in assay [1] was < 50%; in assay [2], 80%; in assay [3] it was 99%; in assay [4], < 50%; in assay [5] it was < 50%; in assay [6], < 50%. Moreover, the inhibition in assay [7], in [8], in assay [9], in assay [10], in assay [11] and in [12] was < 50% in each case. For the same compound, the inhibition is < 50% in assay [13]; < 50% in assay [14]; < 50% in assay [15]; < 50% in assay [16]; 85% in assay [17]; < 50% in assay [18].

Regarding `O[C@H]1CC[C@H](Nc2nccc(-n3ncc4ccccc43)n2)CC1`, the inhibition is < 50% in assay [1]; 87% in assay [2]; 99% in [3]; < 50% in assay [4]; < 50% in assay [5]; 65% in assay [6]. Also, the inhibition in [7], in assay [8], in assay [9], in assay [10], in [11] and in assay [12] was < 50% in each case. In addition, the inhibition in assay [13] is < 50%; in assay [14], < 50%; in assay [15], < 50%; in assay [16] it was < 50%; in [17] it was 93%; in assay [18], < 50%.

On to `O[C@H]1CC[C@H](Nc2nccc(-n3nnc4ccccc43)n2)CC1`, for which the inhibition is < 50% in [1]; 67% in assay [2]; 100% in assay [3]; < 50% in assay [4]; < 50% in assay [5]; 72% in assay [6]. Also, the inhibition in assay [7], in assay [8], in [9], in assay [10], in assay [11] and in assay [12] was < 50% throughout. Moreover, the inhibition was 82% in assay [13]; 75% in assay [14]; < 50% in assay [15]; < 50% in assay [16]; 74% in assay [17]; 83% in assay [18].

In the case of `O=C([C@H]1CC[C@H](Nc2nccc(-n3nnc4ccccc43)n2)CC1)N1CCOCC1`, the inhibition in assay [1] was < 50%; in assay [2] it was < 50%; in assay [3], 91%; in assay [4], < 50%; in assay [5], < 50%; in assay [6] it was 75%. The inhibition in assay [7], in [8], in [9], in assay [10], in assay [11] and in assay [12] was < 50% throughout. The inhibition was < 50% in [13]; 82% in assay [14]; 92% in assay [15]; < 50% in [16]; < 50% in [17]; < 50% in assay [18].

For the compound `CS(=O)(=O)CCCOc1cccc2c1ccn2-c1ccnc(N[C@H]2CC[C@H](C(=O)N3CCC(O)CC3)CC2)n1`, in [8], the inhibition is > 85%.

On to `N[C@H]1CC[C@H](Nc2nccc(-n3nnc4ccccc43)n2)CC1`, for which the inhibition is < 50% in [1]; < 50% in [2]; 100% in [3]; < 50% in [4]; < 50% in [5]; 86% in assay [6]. The inhibition was < 50% in assay [7]; < 50% in assay [8]; < 50% in assay [9]; 82% in [10]; 78% in [11]; < 50% in [12]. The inhibition in assay [13] was 94%; in assay [14], 80%; in assay [15], < 50%; in [16], < 50%; in assay [17], 83%; in assay [18], 100%.
